Experimental data: ChEMBL document CHEMBL1124344, “5-Piperazinylalkyl-2(3H)-oxazolones with neuroleptic activity” (J Med Chem, 1989)

Key:
[1] = test system: Mus musculus; assay: Anticonvulsant activity against pentylenetetrazole-induced convulsions, after 1 hour of peroral administration in mouse at a dose of 15 mg/kg; assay type: functional; conditions: route oral
Method in brief: (§1)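 Compounds were dosed as bases suspended in arabic gum at 10 mL/kg orally, after an overnight fast, with vehicle controls. Protection meant no bilateral forepaw clonic seizures or head twitches (tryptamine), or no tonic hind-limb extension (the other two). ED50 is the dose protecting 50%, by probit analysis.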

[2] = test system: Mus musculus; assay: Inhibitory activity against tremorine-induced tremors, after 1 hour of peroral administration in mouse at dose 7.5 mg/kg; assay type: functional; conditions: route oral
Method in brief: (§2)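 Male mice fasted overnight, dosed orally with arabic gum suspension (10 mL/kg) 1 or 5 h before test, vehicle controls included. Tremorine 20 mg/kg ip given 1 h after compounds; central (tremor) and peripheral (salivation) parasympathetic signs recorded. ED50 = dose protecting 50% of animals, by probit analysis.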

[3] = test system: dog (Canis familiaris); assay: Antagonistic activity against apomorphine-induced emesis, after 5 hour of peroral administration in dogs; conditions: Canis lupus familiaris, po
[4] = test system: Mus musculus; assay: Inhibition of spontaneous motor activity after 1 hour of peroral administration in mouse; assay type: functional; conditions: po
Method in brief: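 Mice in groups of five were dosed orally with gum arabic suspensions at 10 mL/kg after an overnight fast, with a vehicle control group. Locomotion was counted for 10 min in a photocell activity cage, in at least two groups per dose. ED50, by probit analysis, is the dose giving 50% inhibition against controls.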

[5] = test system: Mus musculus; assay: Effect on skeletal muscle tone, after 1 hour of peroral administration in mouse at a dose of 100 mg/kg; assay type: functional; conditions: Muscle tissue, route oral
Method in brief: (§3)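 Male mice were placed for 1 h on a 60° inclined wire screen just after dosing and 4 h later. In a second test, trained mice hung by the forepaws from a horizontal 1.8 mm wire 15 cm up; normal mice touch it with a hind paw within 2 s and stay ≥1 min. ED50 is the dose making 50% fall. Dosing was oral in gum arabic suspension at 10 mL/kg after an overnight fast.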

[6] = test system: Mus musculus; assay: Activity of inclined screen in mouse, after 5 hour of peroral administration in mouse at a dose of 60 mg/kg; assay type: functional; conditions: route oral
Method in brief: (§4)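 Male mice dosed orally (arabic gum suspension, 10 mL/kg, fasted overnight) 1 or 5 h before testing. Placed for 1 h on a wire screen bent at 60° to the horizontal. Ataxic or miorelaxed mice slide off. ED50 is the dose at which 50% of mice fall, by probit analysis. Ten animals per dose, with vehicle controls.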

[7] = test system: Mus musculus; assay: Anticonvulsant activity against electroshock-induced convulsions, after 1 hour of peroral administration in mouse at a dose of 40 mg/kg; assay type: functional; conditions: route oral; method in brief: as §1
[8] = test system: Mus musculus; assay: Anticonvulsant activity against pentylenetetrazole-induced convulsions, after 5 hour of peroral administration in mouse at a dose of 40 mg/kg; assay type: functional; conditions: route oral
Method in brief: (§5)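 Male mice dosed orally (arabic gum, 10 mL/kg) 1 or 5 h before challenge with tryptamine 100 mg/kg iv, pentylenetetrazol 110 mg/kg ip, or maximal electroshock. Protection means no bilateral forepaw clonic seizures and head twitches (tryptamine) or no tonic hind-limb extension (others). ED50 protects 50% of mice.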

[9] = test system: Rattus norvegicus; assay: Antagonistic activity against apomorphine-induced stereotypy, after 5 hour of peroral administration in rats at a dose of 100 mg/kg; assay type: functional; conditions: route oral
Method in brief: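 Male rats fasted overnight and given oral doses in arabic gum suspension (10 mL/kg) 1 h, or 1 and 5 h, before challenge. Apomorphine 3 mg/kg iv, with stereotypy observed 20 min later. ED50 is the dose inhibiting stereotypy in 50% of rats, per Janssen's method. Parenthetical entries give the maximal dose and percent activity.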

[10] = test system: Mus musculus; assay: Anticonvulsant activity against pentylenetetrazole-induced convulsions, after 1 hour of peroral administration in mouse at a dose of 40 mg/kg; assay type: functional; conditions: route oral; method in brief: as §5
[11] = test system: Mus musculus; assay: Anticonvulsant activity against pentylenetetrazole-induced convulsions, after 1 hour of peroral administration in mouse at a dose of 20 mg/kg; assay type: functional; conditions: route oral; method in brief: as §1
[12] = test system: Mus musculus; assay: Anticonvulsant activity against pentylenetetrazole-induced convulsions, after 1 hour of peroral administration in mouse at a dose of 9.4 mg/kg; assay type: functional; conditions: route oral; method in brief: as §1
[13] = test system: Mus musculus; assay: Activity of inclined screen in mouse, after 5 hour of peroral administration in mouse at a dose of 100 mg/kg; assay type: functional; conditions: route oral; method in brief: as §4
[14] = test system: Mus musculus; assay: Potentiation against pentobarbital-induced sleeping, after 1 hour of peroral administration in mouse at a dose of 100 mg/kg; assay type: functional; conditions: route oral
Method in brief: (§6)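 Female mice fasted overnight, dosed orally 1 or 5 h beforehand as arabic gum suspension, 10 mL/kg, with vehicle controls. Subhypnotic pentobarbital 10 mg/kg iv; 3 min later placed on back, effect scored as complete loss of righting reflex for at least 15 s. ED50 = dose producing this in 50% of mice, probit analysis.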

[15] = test system: Mus musculus; assay: Potentiation against pentobarbital-induced sleeping, after 5 hour of peroral administration in mouse at a dose of 100 mg/kg; assay type: functional; conditions: route oral; method in brief: as §6
[16] = test system: Mus musculus; assay: Anticonvulsant activity against pentylenetetrazole-induced convulsions, after 5 hour of peroral administration in mouse at a dose of 100 mg/kg; assay type: functional; conditions: route oral; method in brief: as §1
[17] = test system: Mus musculus; assay: Anticonvulsant activity against electroshock-induced convulsions, after 1 hour of peroral administration in mouse at a dose of 100 mg/kg; assay type: functional; conditions: route oral; method in brief: as §1
[18] = test system: Mus musculus; assay: Anticonvulsant activity against electroshock-induced convulsions, after 5 hour of peroral administration in mouse at a dose of 100 mg/kg; assay type: functional; conditions: route oral; method in brief: as §1
[19] = test system: Mus musculus; assay: Anticonvulsant activity against tryptamine-induced convulsions, after 5 hour of peroral administration in mouse at a dose of 40 mg/kg; assay type: functional; conditions: route oral; method in brief: as §1
[20] = test system: Mus musculus; assay: Contractile activity in skeletal muscles, after 1 hour of peroral administration in mouse at dose of 0 mg/kg; assay type: functional; conditions: Muscle tissue, route oral; method in brief: as §3
[21] = test system: Mus musculus; assay: Effect on skeletal muscle tone, after 1 hour of peroral administration in mouse at dose of 200 mg/kg; assay type: functional; conditions: Muscle tissue, route oral; method in brief: as §3
[22] = test system: Mus musculus; assay: Activity of inclined screen in mouse, after 5 hour of peroral administration in mouse at dose of 100 mg/kg; assay type: functional; conditions: route oral; method in brief: as §4
[23] = test system: Mus musculus; assay: Anticonvulsant activity against electroshock-induced convulsions, after 1 hour of peroral administration in mouse at dose of 100 mg/kg; assay type: functional; conditions: route oral; method in brief: as §1
[24] = test system: Mus musculus; assay: Anticonvulsant activity against tryptamine-induced convulsions, after 5 hour of peroral administration in mouse at dose of 40 mg/kg; assay type: functional; conditions: route oral; method in brief: as §1
[25] = test system: Mus musculus; assay: Inhibitory activity against tremorine-induced tremors, after 5 hour of peroral administration in mouse at dose of 60 mg/kg; assay type: functional; conditions: route oral; method in brief: as §2

What does the source list for `CN(C)CCCN1c2ccccc2Sc2ccc(Cl)cc21` [CHLORPROMAZINE]?
inhibition in vivo at 15 mg/kg [1]: 0%; inhibition in vivo at 7.5 mg/kg [2]: 0%; ED50 [3]: 7.5 mg/kg

Which results are given for `COc1ccccc1N1CCN(CCCC(=O)c2ccc(F)cc2)CC1` [FLUANISONE]?
ED50 [4]: 7.7 mg/kg; inhibition in vivo at 100 mg/kg [5]: 30%; inhibition in vivo at 60 mg/kg [6]: 0%; inhibition in vivo at 40 mg/kg [7]: 0%; inhibition in vivo at 40 mg/kg [8]: 0%; inhibition in vivo at 100 mg/kg [9]: 0%; inhibition in vivo at 40 mg/kg [10]: 0%

With `O=C(CCCN1CCC(O)(c2ccc(Cl)cc2)CC1)c1ccc(F)cc1` [HALOPERIDOL] as the compound, how does the inhibition in vivo at 20 mg/kg [11] read?
The inhibition in vivo at 20 mg/kg was 0%.

What about the inhibition in vivo at 9.4 mg/kg [12] of the same compound?
Its inhibition in vivo at 9.4 mg/kg is 0%.

How did the inhibition in vivo at 100 mg/kg [13] turn out when `O=c1[nH]c(-c2ccc(F)cc2)c(CCN2CCN(c3cc(Cl)cc(Cl)c3)CC2)o1` [LODIPERONE] was run?
Its inhibition in vivo at 100 mg/kg is 0%.

And the inhibition in vivo at 100 mg/kg [14]?
The inhibition in vivo at 100 mg/kg was 30%.

What about the inhibition in vivo at 100 mg/kg [15] of the same compound?
Its inhibition in vivo at 100 mg/kg is 0%.

And the inhibition in vivo at 100 mg/kg [16]?
Its inhibition in vivo at 100 mg/kg is 0%.

What about the inhibition in vivo at 100 mg/kg [17] of the same compound?
The inhibition in vivo at 100 mg/kg was 0%.

And the inhibition in vivo at 100 mg/kg [18]?
Its inhibition in vivo at 100 mg/kg is 0%.

And the inhibition in vivo at 40 mg/kg [19]?
The inhibition in vivo at 40 mg/kg was 0%.

Which ED50 [20] does the source give for `COc1ccccc1N1CCN(CCc2oc(=O)[nH]c2-c2ccc(F)cc2)CC1` [ZOLOPERONE] here?
The ED50 was 179 mg/kg.

What about the inhibition in vivo at 200 mg/kg [21] of the same compound?
Its inhibition in vivo at 200 mg/kg is 0%.

What about the inhibition in vivo at 100 mg/kg [22] of the same compound?
The inhibition in vivo at 100 mg/kg was 0%.

And the inhibition in vivo at 100 mg/kg [23]?
The inhibition in vivo at 100 mg/kg was 0%.

And the inhibition in vivo at 40 mg/kg [24]?
The inhibition in vivo at 40 mg/kg was 0%.

What about the inhibition in vivo at 60 mg/kg [25] of the same compound?
The inhibition in vivo at 60 mg/kg was 0%.
